Consider 1 molecule from ChEMBL document CHEMBL4411337, “2-Aminothiazole Derivatives as Selective Allosteric Modulators of the Protein Kinase CK2. 1. Identification of an Allosteric Binding Site” (J Med Chem, 2019).

Calls of active or inactive are those of the source. No cut-off for these calls is given here.

Assay [1] deals with Ephrin type-A receptor 4 (Homo sapiens) (UniProt P54764). The assay is described as follows: Inhibition of EPHA4 (unknown origin) assessed as residual activity at 50 uM relative to control. The essentials: (§1)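 Selectivity profiling against a panel of 44 human kinases. For each kinase, ATP was set to that kinase's Km. Values are residual activity in duplicate assays.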
Assay [2] concerns the target Cyclin-dependent kinase 1/cyclin B1 (Homo sapiens) (UniProt P06493+P14635). The assay is described as follows: Inhibition of CDK1/cyclin B (unknown origin) assessed as residual activity at 50 uM relative to control. It is filed as protein-complex assay. The essentials: as §1
The target in assay [3] is Tyrosine-protein kinase Yes (Homo sapiens) (UniProt P07947). The assay is described as follows: Inhibition of YES (unknown origin) assessed as residual activity at 50 uM relative to control. The essentials:
(§2)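 Profiling panel of 44 human kinases. ATP set to each kinase's Km. Run in duplicate; duplicates within 15–17% of each other.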

In assay [4] the target is Aurora kinase A (Homo sapiens) (UniProt O14965). As to the kind of experiment: Inhibition of aurora A (unknown origin) assessed as residual activity at 50 uM relative to control.
The target in assay [5] is Casein kinase II alpha/beta (Homo sapiens) (UniProt P67870+P68400). The assay is described as follows: Inhibition of recombinant human GST-tagged CK2alpha2/CK2beta2 at 20 uM in presence of ATP and increasing CK2beta levels by radiometric kinase assay. It is filed as protein-complex assay. The essentials: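 CK2α fixed at 150 nM and inhibitor fixed at 20 μM. CK2β was titrated at increasing concentrations and activity was read in the radiometric assay.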
Chain of Casein kinase II alpha/beta (Homo sapiens) (P67870 2-215 limits assumed): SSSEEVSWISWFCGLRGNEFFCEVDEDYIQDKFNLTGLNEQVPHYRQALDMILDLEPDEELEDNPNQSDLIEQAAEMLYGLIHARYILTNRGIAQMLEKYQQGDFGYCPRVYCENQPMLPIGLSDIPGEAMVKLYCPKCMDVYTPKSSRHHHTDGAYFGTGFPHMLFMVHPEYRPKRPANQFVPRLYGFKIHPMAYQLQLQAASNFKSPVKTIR
Chain of Casein kinase II alpha/beta (Homo sapiens) (P68400 whole entry partner): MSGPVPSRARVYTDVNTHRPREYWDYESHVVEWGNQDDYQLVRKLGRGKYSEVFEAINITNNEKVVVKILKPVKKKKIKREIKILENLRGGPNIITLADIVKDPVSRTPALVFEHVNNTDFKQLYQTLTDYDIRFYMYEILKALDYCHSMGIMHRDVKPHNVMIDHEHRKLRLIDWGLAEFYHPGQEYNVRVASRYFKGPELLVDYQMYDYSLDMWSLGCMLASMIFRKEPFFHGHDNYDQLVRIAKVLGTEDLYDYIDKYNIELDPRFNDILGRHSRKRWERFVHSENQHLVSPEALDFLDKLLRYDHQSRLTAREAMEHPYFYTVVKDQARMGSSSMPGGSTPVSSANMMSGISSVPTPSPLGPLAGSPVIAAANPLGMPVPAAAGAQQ

The target of assay [6] is Epidermal growth factor receptor (Homo sapiens) (UniProt P00533). As to the kind of experiment: Inhibition of EGFR (unknown origin) assessed as residual activity at 50 uM relative to control. The essentials: as §1
In assay [7] the target is CDK2/Cyclin A2 (Homo sapiens) (UniProt P24941+P20248). The assay is described as follows: Inhibition of CDK2/cyclin A (unknown origin) assessed as residual activity at 50 uM relative to control. It is filed as protein-complex assay. In short, it runs like this: as §1
The target of assay [8] is Rho-associated protein kinase 1 (Homo sapiens) (UniProt Q13464). The assay is described as follows: Inhibition of ROCK1 (unknown origin) assessed as residual activity at 50 uM relative to control. The essentials:
as §2

In assay [9] the target is Platelet-derived growth factor receptor alpha (Homo sapiens) (UniProt P16234). As to the kind of experiment: Inhibition of PDGFRalpha (unknown origin) assessed as residual activity at 50 uM relative to control. In short, it runs like this: as §1
For assay [10], the target named is Dual specificity mitogen-activated protein kinase kinase 1 (Homo sapiens) (UniProt Q02750). As to the kind of experiment: Inhibition of MEK1 (unknown origin) assessed as residual activity at 50 uM relative to control. In short, it runs like this: as §1
Chain of Dual specificity mitogen-activated protein kinase kinase 1 (Homo sapiens) (Q02750 whole entry): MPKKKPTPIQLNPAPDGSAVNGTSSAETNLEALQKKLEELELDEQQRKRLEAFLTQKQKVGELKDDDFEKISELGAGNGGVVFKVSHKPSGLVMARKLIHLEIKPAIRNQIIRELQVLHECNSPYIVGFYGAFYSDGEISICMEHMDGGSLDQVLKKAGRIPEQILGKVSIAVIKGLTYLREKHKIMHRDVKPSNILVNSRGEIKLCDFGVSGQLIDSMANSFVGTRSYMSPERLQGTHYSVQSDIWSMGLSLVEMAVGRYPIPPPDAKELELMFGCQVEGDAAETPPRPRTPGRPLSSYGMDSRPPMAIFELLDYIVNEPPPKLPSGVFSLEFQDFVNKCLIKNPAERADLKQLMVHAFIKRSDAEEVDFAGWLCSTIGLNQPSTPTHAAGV
The target of assay [11] is Serine/threonine-protein kinase STK11 (Homo sapiens) (UniProt Q15831). The assay is described as follows: Inhibition of LKB1 (unknown origin) assessed as residual activity at 50 uM relative to control. The essentials: as §1
Assay [12] addresses Dual specificity tyrosine-phosphorylation-regulated kinase 2 (Homo sapiens) (UniProt Q92630). As to the kind of experiment: Inhibition of DYRK2 (unknown origin) assessed as residual activity at 50 uM relative to control. In short, it runs like this: as §1
Assay [13] deals with Homeodomain-interacting protein kinase 2 (Homo sapiens) (UniProt Q9H2X6). The assay is described as follows: Inhibition of HIPK2 (unknown origin) assessed as residual activity at 50 uM relative to control. In short, it runs like this:
as §1

Chain of Tyrosine-protein kinase Yes (Homo sapiens) (P07947 2-543 limits assumed): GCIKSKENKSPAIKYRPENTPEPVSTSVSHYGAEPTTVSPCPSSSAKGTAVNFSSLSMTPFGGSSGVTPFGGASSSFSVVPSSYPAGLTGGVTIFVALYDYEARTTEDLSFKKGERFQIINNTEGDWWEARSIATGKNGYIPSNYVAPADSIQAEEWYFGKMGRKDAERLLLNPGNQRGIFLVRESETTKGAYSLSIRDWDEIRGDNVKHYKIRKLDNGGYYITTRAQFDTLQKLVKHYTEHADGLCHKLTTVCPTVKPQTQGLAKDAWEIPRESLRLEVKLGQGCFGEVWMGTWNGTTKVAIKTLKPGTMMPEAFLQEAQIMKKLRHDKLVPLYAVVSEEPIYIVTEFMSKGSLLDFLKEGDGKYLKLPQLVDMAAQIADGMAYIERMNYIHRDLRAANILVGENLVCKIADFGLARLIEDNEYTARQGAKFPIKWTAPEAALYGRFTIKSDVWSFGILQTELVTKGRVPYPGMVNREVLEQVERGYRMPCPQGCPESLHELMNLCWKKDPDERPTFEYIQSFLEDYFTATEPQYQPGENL
Chain of Rho-associated protein kinase 1 (Homo sapiens) (Q13464 2-1354 limits assumed): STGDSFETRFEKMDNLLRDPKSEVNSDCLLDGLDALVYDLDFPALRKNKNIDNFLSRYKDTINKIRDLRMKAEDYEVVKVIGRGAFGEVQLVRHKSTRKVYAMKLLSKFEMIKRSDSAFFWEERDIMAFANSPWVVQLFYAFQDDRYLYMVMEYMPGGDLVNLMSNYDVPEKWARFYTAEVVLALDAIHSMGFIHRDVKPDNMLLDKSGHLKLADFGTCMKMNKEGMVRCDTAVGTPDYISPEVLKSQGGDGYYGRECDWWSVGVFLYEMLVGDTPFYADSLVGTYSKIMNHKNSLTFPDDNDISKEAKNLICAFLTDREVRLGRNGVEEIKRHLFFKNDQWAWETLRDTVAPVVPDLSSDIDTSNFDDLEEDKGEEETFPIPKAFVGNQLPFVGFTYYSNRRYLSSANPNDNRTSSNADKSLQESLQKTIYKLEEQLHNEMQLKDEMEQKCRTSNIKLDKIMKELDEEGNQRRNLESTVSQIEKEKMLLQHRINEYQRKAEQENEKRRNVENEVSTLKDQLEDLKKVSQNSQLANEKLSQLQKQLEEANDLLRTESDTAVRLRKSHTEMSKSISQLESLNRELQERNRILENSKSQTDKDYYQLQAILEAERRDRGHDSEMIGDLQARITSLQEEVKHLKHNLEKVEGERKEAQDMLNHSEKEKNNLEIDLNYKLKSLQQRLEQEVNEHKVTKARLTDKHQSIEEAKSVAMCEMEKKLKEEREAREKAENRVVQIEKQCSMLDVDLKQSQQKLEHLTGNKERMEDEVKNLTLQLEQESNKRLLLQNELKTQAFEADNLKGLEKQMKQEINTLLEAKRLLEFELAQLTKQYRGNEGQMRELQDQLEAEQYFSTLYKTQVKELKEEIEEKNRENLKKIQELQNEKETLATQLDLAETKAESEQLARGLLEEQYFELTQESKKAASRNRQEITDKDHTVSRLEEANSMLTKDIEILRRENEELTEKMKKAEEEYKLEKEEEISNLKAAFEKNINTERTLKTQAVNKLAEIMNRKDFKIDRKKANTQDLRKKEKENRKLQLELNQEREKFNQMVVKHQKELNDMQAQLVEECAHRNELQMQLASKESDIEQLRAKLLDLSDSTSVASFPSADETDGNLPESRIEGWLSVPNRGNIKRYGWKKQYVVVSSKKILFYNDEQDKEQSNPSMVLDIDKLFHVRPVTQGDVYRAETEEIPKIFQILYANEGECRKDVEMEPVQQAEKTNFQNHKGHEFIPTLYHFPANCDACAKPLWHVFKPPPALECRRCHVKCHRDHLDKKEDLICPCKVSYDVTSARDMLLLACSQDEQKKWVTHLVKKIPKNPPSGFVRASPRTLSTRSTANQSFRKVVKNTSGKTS
Chain of Homeodomain-interacting protein kinase 2 (Homo sapiens) (Q9H2X6 whole entry, looked up): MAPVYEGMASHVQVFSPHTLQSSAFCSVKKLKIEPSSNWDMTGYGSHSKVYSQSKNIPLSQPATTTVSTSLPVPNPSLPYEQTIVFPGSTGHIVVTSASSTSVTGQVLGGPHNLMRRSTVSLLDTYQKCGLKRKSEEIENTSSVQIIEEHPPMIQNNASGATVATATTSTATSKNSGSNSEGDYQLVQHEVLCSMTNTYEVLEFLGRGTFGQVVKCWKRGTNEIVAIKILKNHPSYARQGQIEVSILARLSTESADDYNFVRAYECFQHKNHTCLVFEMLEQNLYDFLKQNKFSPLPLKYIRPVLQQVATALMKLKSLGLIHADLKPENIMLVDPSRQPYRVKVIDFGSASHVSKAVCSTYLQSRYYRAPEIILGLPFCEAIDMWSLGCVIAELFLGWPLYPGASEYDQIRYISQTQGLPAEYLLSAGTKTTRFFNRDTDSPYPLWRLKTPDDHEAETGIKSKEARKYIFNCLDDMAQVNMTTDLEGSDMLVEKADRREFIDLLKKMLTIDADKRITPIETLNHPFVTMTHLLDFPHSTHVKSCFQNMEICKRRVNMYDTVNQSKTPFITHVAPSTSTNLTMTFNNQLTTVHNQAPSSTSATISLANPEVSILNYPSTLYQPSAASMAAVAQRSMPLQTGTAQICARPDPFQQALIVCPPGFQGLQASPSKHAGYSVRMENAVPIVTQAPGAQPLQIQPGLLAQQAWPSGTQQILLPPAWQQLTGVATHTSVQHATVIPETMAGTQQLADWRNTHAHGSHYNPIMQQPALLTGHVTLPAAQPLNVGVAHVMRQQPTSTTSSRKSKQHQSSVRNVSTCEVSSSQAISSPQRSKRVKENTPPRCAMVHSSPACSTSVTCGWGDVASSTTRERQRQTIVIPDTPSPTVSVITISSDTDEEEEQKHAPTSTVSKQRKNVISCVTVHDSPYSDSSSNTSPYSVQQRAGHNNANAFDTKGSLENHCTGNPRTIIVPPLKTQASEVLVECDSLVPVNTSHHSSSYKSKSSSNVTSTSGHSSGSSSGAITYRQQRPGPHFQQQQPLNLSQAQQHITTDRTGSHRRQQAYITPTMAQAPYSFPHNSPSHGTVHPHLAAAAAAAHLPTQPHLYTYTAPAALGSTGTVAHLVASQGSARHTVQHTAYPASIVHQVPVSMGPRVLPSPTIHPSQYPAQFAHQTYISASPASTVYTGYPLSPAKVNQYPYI
Chain of Cyclin-dependent kinase 1/cyclin B1 (Homo sapiens) (P06493 whole entry, looked up): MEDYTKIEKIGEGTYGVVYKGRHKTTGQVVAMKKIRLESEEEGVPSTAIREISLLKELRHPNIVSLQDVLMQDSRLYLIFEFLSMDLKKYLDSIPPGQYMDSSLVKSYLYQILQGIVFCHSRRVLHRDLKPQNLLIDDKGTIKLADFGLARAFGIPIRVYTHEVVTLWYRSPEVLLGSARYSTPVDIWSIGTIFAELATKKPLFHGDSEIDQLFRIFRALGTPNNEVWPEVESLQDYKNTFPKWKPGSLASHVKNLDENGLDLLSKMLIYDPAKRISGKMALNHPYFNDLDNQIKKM
Chain of Cyclin-dependent kinase 1/cyclin B1 (Homo sapiens) (P14635 whole entry, looked up): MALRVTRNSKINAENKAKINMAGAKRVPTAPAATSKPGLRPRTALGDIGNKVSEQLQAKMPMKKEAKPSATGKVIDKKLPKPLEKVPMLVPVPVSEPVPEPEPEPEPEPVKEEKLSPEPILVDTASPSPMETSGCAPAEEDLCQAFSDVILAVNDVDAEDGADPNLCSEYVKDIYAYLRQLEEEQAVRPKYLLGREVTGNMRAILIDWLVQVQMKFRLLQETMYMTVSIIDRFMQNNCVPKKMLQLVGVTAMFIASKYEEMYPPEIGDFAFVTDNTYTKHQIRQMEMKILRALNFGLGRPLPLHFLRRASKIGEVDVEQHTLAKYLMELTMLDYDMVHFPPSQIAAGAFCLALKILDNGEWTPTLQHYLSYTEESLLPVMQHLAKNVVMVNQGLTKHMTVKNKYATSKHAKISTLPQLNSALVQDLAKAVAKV

With `O=C(O)c1ccc(Nc2nc(-c3cccc([N+](=O)[O-])c3)cs2)cc1`, the Activity in assay [1] stood at 45%; in [2], 89%; in [3] it was 100%; in [4], 79%; in [6] it was 26%; in assay [7], 86%. Besides, the Activity in assay [8] worked out at 100%; in [9] it was 65%; in [10], 103%; in [11], 85%; in [12], 78%; in assay [13] it was 83%. Besides, the inhibition result in assay [5] was “Active”.
